Data taken from ChEMBL document CHEMBL5058577, “EUbOPEN Chemogenomics Library 2 (Multiplex)” (2022).

Test system: U2OS
Experiment: Multiplex assay against U2OS
Type: toxicity, cell-based
Details: human
Method in brief: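 With compound added, live cells were imaged on a CQ1 microscope at 37°C and 5% CO2; staining with Hoechst33342, BioTracker Green Microtubule Cytoskeleton Dye, MitoTracker Red and Annexin V Alexa Fluor 680 had been done at seeding. The CellPathfinder machine-learning gating scheme split cells into Hoechst high-intensity objects or normal cells, normal cells into healthy, pyknosed or fragmented nuclei, and pyknosed cells into mitotic or apoptotic. The tubulin, mitochondrial-mass and membrane-permeability phenotypes are per cents of healthy-nucleus cells.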

[1] = 12 h, 1 µM, compound concentration 1 uM, replicate 1
[2] = 12 h, 1 µM, compound concentration 1 uM, replicate 2
[3] = 12 h, 10 µM, compound concentration 10 uM, replicate 1
[4] = 12 h, 10 µM, compound concentration 10 uM, replicate 2
[5] = 24 h, 1 µM, compound concentration 1 uM, replicate 1
[6] = 24 h, 1 µM, compound concentration 1 uM, replicate 2
[7] = 24 h, 10 µM, compound concentration 10 uM, replicate 1
[8] = 24 h, 10 µM, compound concentration 10 uM, replicate 2
[9] = 48 h, 1 µM, compound concentration 1 uM, replicate 1
[10] = 48 h, 1 µM, compound concentration 1 uM, replicate 2
[11] = 48 h, 10 µM, compound concentration 10 uM, replicate 1
[12] = 48 h, 10 µM, compound concentration 10 uM, replicate 2

For N#Cc1cc(F)cc(-c2nc(-c3ccc(F)cn3)no2)c1, the “Population Apoptotic (%)” value [1] was 55%, the “Population Fragmented Nuclei (%)” value [1] was 24% and the “Population Healthy Nuclei (%)” value [1] was 65%. For the same compound, the “Population Hoechst High Intensity Objects (%)” value [1] was 1%, the “Population Membrane Permeable-Phenotype (%)” value [1] was 5% and the “Population Mitochondria Different-Phenotype (%)” value [1] was 0%. The “Population Mitotic Cells (%)” value [1] was 44%, the “Population Normal (%)” value [1] was 98% and the “Population Pyknosed Nuclei (%)” value [1] was 10%. The “Population Tubulin-Different-Phenotype (%)” value [1] was 3%, the “Total Cell Count” value [1] was 178 and the “Population Apoptotic (%)” value [2] was 100%. The “Population Fragmented Nuclei (%)” value [2] was 17%, the “Population Healthy Nuclei (%)” value [2] was 79% and the “Population Hoechst High Intensity Objects (%)” value [2] was 0%. The “Population Membrane Permeable-Phenotype (%)” value [2] was 6%, the “Population Mitochondria Different-Phenotype (%)” value [2] was 5% and the “Population Mitotic Cells (%)” value [2] was 0%. The “Population Normal (%)” value [2] was 99%, the “Population Pyknosed Nuclei (%)” value [2] was 4% and the “Population Tubulin-Different-Phenotype (%)” value [2] was 2%. The “Total Cell Count” value [2] was 101, the “Population Apoptotic (%)” value [3] was 76% and the “Population Fragmented Nuclei (%)” value [3] was 33%. The “Population Healthy Nuclei (%)” value [3] was 59%, the “Population Hoechst High Intensity Objects (%)” value [3] was 1% and the “Population Membrane Permeable-Phenotype (%)” value [3] was 8%. For the same compound, the “Population Mitochondria Different-Phenotype (%)” value [3] was 2%, the “Population Mitotic Cells (%)” value [3] was 23% and the “Population Normal (%)” value [3] was 98%. The “Population Pyknosed Nuclei (%)” value [3] was 6%, the “Population Tubulin-Different-Phenotype (%)” value [3] was 2% and the “Total Cell Count” value [3] was 196. The “Population Apoptotic (%)” value [4] was 88%, the “Population Fragmented Nuclei (%)” value [4] was 12% and the “Population Healthy Nuclei (%)” value [4] was 81%. For the same compound, the “Population Membrane Permeable-Phenotype (%)” value [4] was 7%, the “Population Mitochondria Different-Phenotype (%)” value [4] was 4% and the “Population Mitotic Cells (%)” value [4] was 11%. The “Population Tubulin-Different-Phenotype (%)” value [4] was 1%, the “Total Cell Count” value [4] was 151 and the “Population Apoptotic (%)” value [5] was 90%. For the same compound, the “Population Fragmented Nuclei (%)” value [5] was 22%, the “Population Healthy Nuclei (%)” value [5] was 66% and the “Population Hoechst High Intensity Objects (%)” value [5] was 4%. For the same compound, the “Population Membrane Permeable-Phenotype (%)” value [5] was 8%, the “Population Mitochondria Different-Phenotype (%)” value [5] was 0% and the “Population Mitotic Cells (%)” value [5] was 9%. For the same compound, the “Population Normal (%)” value [5] was 95%, the “Population Pyknosed Nuclei (%)” value [5] was 11% and the “Population Tubulin-Different-Phenotype (%)” value [5] was 4%. The “Total Cell Count” value [5] was 197, the “Population Fragmented Nuclei (%)” value [6] was 8% and the “Population Healthy Nuclei (%)” value [6] was 84%. For the same compound, the “Population Hoechst High Intensity Objects (%)” value [6] was 0%, the “Population Membrane Permeable-Phenotype (%)” value [6] was 2% and the “Population Mitochondria Different-Phenotype (%)” value [6] was 3%. For the same compound, the “Population Mitotic Cells (%)” value [6] was 10%, the “Population Normal (%)” value [6] was 99% and the “Population Pyknosed Nuclei (%)” value [6] was 8%. For the same compound, the “Population Tubulin-Different-Phenotype (%)” value [6] was 2%, the “Total Cell Count” value [6] was 126 and the “Population Apoptotic (%)” value [7] was 93%. The “Population Fragmented Nuclei (%)” value [7] was 32%, the “Population Healthy Nuclei (%)” value [7] was 60% and the “Population Hoechst High Intensity Objects (%)” value [7] was 1%. For the same compound, the “Population Membrane Permeable-Phenotype (%)” value [7] was 7%, the “Population Mitochondria Different-Phenotype (%)” value [7] was 0% and the “Population Mitotic Cells (%)” value [7] was 6%. For the same compound, the “Population Normal (%)” value [7] was 98%, the “Population Pyknosed Nuclei (%)” value [7] was 7% and the “Population Tubulin-Different-Phenotype (%)” value [7] was 2%. The “Total Cell Count” value [7] was 230, the “Population Apoptotic (%)” value [8] was 88% and the “Population Fragmented Nuclei (%)” value [8] was 9%. For the same compound, the “Population Healthy Nuclei (%)” value [8] was 85%, the “Population Hoechst High Intensity Objects (%)” value [8] was 0% and the “Population Membrane Permeable-Phenotype (%)” value [8] was 5%. For the same compound, the “Population Mitochondria Different-Phenotype (%)” value [8] was 1%, the “Population Mitotic Cells (%)” value [8] was 11% and the “Population Normal (%)” value [8] was 99%. The “Population Pyknosed Nuclei (%)” value [8] was 4%, the “Population Tubulin-Different-Phenotype (%)” value [8] was 1% and the “Total Cell Count” value [8] was 216. For the same compound, the “Population Apoptotic (%)” value [9] was 96%, the “Population Fragmented Nuclei (%)” value [9] was 18% and the “Population Healthy Nuclei (%)” value [9] was 71%. For the same compound, the “Population Hoechst High Intensity Objects (%)” value [9] was 1%, the “Population Membrane Permeable-Phenotype (%)” value [9] was 4% and the “Population Mitochondria Different-Phenotype (%)” value [9] was 0%. For the same compound, the “Population Mitotic Cells (%)” value [9] was 3%, the “Population Normal (%)” value [9] was 98% and the “Population Pyknosed Nuclei (%)” value [9] was 9%. The “Population Tubulin-Different-Phenotype (%)” value [9] was 2%, the “Total Cell Count” value [9] was 290 and the “Population Apoptotic (%)” value [10] was 100%. For the same compound, the “Population Fragmented Nuclei (%)” value [10] was 15%, the “Population Healthy Nuclei (%)” value [10] was 79% and the “Population Mitochondria Different-Phenotype (%)” value [10] was 3%. For the same compound, the “Population Mitotic Cells (%)” value [10] was 0%, the “Population Pyknosed Nuclei (%)” value [10] was 5% and the “Population Tubulin-Different-Phenotype (%)” value [10] was 1%. For the same compound, the “Total Cell Count” value [10] was 199, the “Population Apoptotic (%)” value [11] was 85% and the “Population Fragmented Nuclei (%)” value [11] was 30%. The “Population Healthy Nuclei (%)” value [11] was 62%, the “Population Hoechst High Intensity Objects (%)” value [11] was 1% and the “Population Membrane Permeable-Phenotype (%)” value [11] was 6%. For the same compound, the “Population Mitochondria Different-Phenotype (%)” value [11] was 2%, the “Population Mitotic Cells (%)” value [11] was 14% and the “Population Normal (%)” value [11] was 98%. For the same compound, the “Population Pyknosed Nuclei (%)” value [11] was 7%, the “Population Tubulin-Different-Phenotype (%)” value [11] was 3% and the “Total Cell Count” value [11] was 282. The “Population Apoptotic (%)” value [12] was 94%, the “Population Fragmented Nuclei (%)” value [12] was 10% and the “Population Healthy Nuclei (%)” value [12] was 84%. For the same compound, the “Population Membrane Permeable-Phenotype (%)” value [12] was 4%, the “Population Mitotic Cells (%)” value [12] was 5% and the “Population Pyknosed Nuclei (%)” value [12] was 5%. The “Population Tubulin-Different-Phenotype (%)” value [12] was 2% and the “Total Cell Count” value [12] was 344.
